For assay [1], the system named is HT-29. Nature of the assay: Induction of cell cycle arrest in human HT-29 cells assessed as accumulation of cells at S phase at 4 uM incubated for 24 hrs by RNase/PI staining based flow cytometry analysis (reference value: 17.934 %). Type of assay: functional. (In general: In flow cytometry, cells or beads pass a laser one at a time.)
Assay [2] concerns HT-29. Nature of the assay: Induction of mitochondrial ROS generation in human HT-29 cells at 4 uM by MitoSOX red dye based flow cytometry analysis. Type of assay: functional, cell-based. The method in brief: (§1)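 Mitochondrial superoxide in HT-29 cells was read with the mitochondria-localizing MitoSOX Red probe after treatment at 1, 2 or 4 μM. Flow cytometry histograms were acquired on 10,000 cells, and results were expressed as mean fluorescence intensity. Versus control, significance was tested by one-way ANOVA with Tukey's post hoc test.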

Assay [3] deals with HT-29. Nature of the assay: Downregulation of beta-catenin protein expression in human HT-29 cells at 4 uM by immunostaining based confocal microscopic analysis. Type of assay: functional, cell-based.
For assay [4], the target named is T1, Catenin beta-1 (Homo sapiens) (UniProt P35222).
T1 sequence (whole entry): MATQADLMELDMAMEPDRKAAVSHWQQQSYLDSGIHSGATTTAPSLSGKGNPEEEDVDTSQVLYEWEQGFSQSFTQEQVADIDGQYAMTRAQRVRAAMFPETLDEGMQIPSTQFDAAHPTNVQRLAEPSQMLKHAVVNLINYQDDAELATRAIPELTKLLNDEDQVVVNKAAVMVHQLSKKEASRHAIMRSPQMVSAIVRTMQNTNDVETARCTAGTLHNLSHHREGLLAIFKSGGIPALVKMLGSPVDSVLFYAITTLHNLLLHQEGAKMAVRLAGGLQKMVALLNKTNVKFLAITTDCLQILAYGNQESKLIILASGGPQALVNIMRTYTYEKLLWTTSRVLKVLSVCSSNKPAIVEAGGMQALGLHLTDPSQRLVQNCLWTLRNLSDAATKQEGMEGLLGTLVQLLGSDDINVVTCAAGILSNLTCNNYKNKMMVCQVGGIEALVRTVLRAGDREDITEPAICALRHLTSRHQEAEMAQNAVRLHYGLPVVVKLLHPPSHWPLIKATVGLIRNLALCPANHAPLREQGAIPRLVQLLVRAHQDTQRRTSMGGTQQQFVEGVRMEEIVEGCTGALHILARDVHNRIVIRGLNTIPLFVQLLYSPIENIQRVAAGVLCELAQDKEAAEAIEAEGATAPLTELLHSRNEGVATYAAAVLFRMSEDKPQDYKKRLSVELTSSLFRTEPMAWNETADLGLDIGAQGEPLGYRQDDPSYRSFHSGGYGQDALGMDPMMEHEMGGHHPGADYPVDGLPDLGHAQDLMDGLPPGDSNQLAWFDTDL
Nature of the assay: Inhibition of beta-catenin phosphorylation in human HT-29 cells at 4 uM incubated for 72 hrs by Western blot analysis. The class given is cell-based.

For assay [5], the target named is Glycogen synthase kinase-3 beta (Homo sapiens) (UniProt P49841). The assay is described as follows: Inhibition of GSK3beta phosphorylation in human HT-29 cells at 4 uM incubated for 72 hrs by Western blot analysis. The class given is cell-based. (In general: A western blot detects proteins with antibodies after separation by electrophoresis.)
The subject of assay [6] is HT-29. The assay is described as follows: Inhibition of beta-actin protein expression in human HT-29 cells at 4 uM incubated for 72 hrs by Western blot analysis. The class given is functional, cell-based.
For assay [7], the system named is HT-29. Nature of the assay: Inhibition of TAB-182 protein expression in human HT-29 cells at 4 uM incubated for 72 hrs by Western blot analysis. Type of assay: functional, cell-based.
Assay [8] has as its system HT-29. The assay is described as follows: Inhibition of PI3K-p85 protein expression in human HT-29 cells at 4 uM incubated for 72 hrs by Western blot analysis. The class given is functional, cell-based.
Assay [9] has as its system HT-29. The assay is described as follows: Inhibition of pan-AKT protein expression in human HT-29 cells at 4 uM incubated for 72 hrs by Western blot analysis. Type of assay: functional, cell-based.
The subject of assay [10] is HT-29. The assay is described as follows: Induction of cell cycle arrest in human HT-29 cells assessed as accumulation of cells at S phase at 1 uM incubated for 24 hrs by RNase/PI staining based flow cytometry analysis (reference value: 17.934 %). The class given is functional.
For assay [11], the system named is HT-29. The assay is described as follows: Induction of cell cycle arrest in human HT-29 cells assessed as accumulation of cells at G2/M phase at 1 uM incubated for 24 hrs by RNase/PI staining based flow cytometry analysis (reference value: 23.695 %). The class given is functional.
Assay [12] concerns HT-29. The assay is described as follows: Induction of cell cycle arrest in human HT-29 cells assessed as accumulation of cells at subG1 phase at 1 uM incubated for 24 hrs by RNase/PI staining based flow cytometry analysis (reference value: 1.798%). The class given is functional.
The test system of assay [13] is HT-29. Nature of the assay: Induction of apoptosis in human HT29 cells assessed as increase in late apoptotic cells at 1 uM incubated for 24 hrs by annexin V/PI staining based flow cytometry analysis. The class given is functional, cell-based. The essentials: (§2)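 Annexin/PI double staining of HT-29 cells after 24 h exposure at 1, 2 or 4 μM. Flow cytometry gated early apoptotic, late apoptotic and necrotic populations, reported as % of cells. Comparison to untreated control used two-way ANOVA followed by Tukey's post hoc analysis.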

Assay [14] relates to HT-29. Nature of the assay: Induction of mitochondrial ROS generation in human HT-29 cells at 1 uM by MitoSOX red dye based flow cytometry analysis. The class given is functional, cell-based. The essentials:
as §1

In assay [15] the test system is HT-29. The assay is described as follows: Downregulation of beta-catenin protein expression in human HT-29 cells at 1 uM by immunostaining based confocal microscopic analysis. Type of assay: functional, cell-based.
Assay [16] has as its system HT-29. Nature of the assay: Downregulation of TAB-182 protein expression in human HT-29 cells at 1 uM by immunostaining based confocal microscopic analysis. The class given is functional, cell-based.
For assay [17], the target named is Phosphatidylinositol 3-kinase regulatory subunit alpha (Homo sapiens) (UniProt P27986). Nature of the assay: Inhibition of PI3K-P85 phosphorylation in human HT-29 cells at 1 uM incubated for 72 hrs by Western blot analysis. Type of assay: cell-based.
Assay [18] deals with HT-29. The assay is described as follows: Inhibition of phosphorylated PI3K-p85 protein expression in human HT-29 cells at 1 uM incubated for 72 hrs by Western blot analysis. Type of assay: functional, cell-based.
The test system of assay [19] is HT-29. Nature of the assay: Inhibition of PI3K-p85 protein expression in human HT-29 cells at 1 uM incubated for 72 hrs by Western blot analysis. Type of assay: functional, cell-based.
Assay [20] has as its system HT-29. The assay is described as follows: Induction of cell cycle arrest in human HT-29 cells assessed as accumulation of cells at S phase at 2 uM incubated for 24 hrs by RNase/PI staining based flow cytometry analysis (reference value: 17.934 %). Type of assay: functional.
Assay [21] deals with HT-29. The assay is described as follows: Induction of cell cycle arrest in human HT-29 cells assessed as accumulation of cells at G2/M phase at 2 uM incubated for 24 hrs by RNase/PI staining based flow cytometry analysis (reference value: 23.695 %). The class given is functional.
The subject of assay [22] is HT-29. Nature of the assay: Induction of apoptosis in human HT29 cells assessed as increase in early apoptotic cells at 2 uM incubated for 24 hrs by annexin V/PI staining based flow cytometry analysis. Type of assay: functional, cell-based. The method in brief:
as §2

In assay [23] the test system is HT-29. The assay is described as follows: Downregulation of beta-catenin protein expression in human HT-29 cells at 2 uM by immunostaining based confocal microscopic analysis. The class given is functional, cell-based.
Assay [24] concerns the target 182 kDa tankyrase-1-binding protein (Homo sapiens) (UniProt Q9C0C2). Nature of the assay: Inhibition of TAB-182 phosphorylation in human HT-29 cells at 2 uM incubated for 72 hrs by Western blot analysis. Type of assay: cell-based.
For assay [25], the system named is HT-29. The assay is described as follows: Inhibition of AXIN-1 protein expression in human HT-29 cells at 2 uM incubated for 72 hrs by Western blot analysis. The class given is functional, cell-based.
Assay [26] deals with HT-29. Nature of the assay: Inhibition of phosphorylated GSK-3beta protein expression in human HT-29 cells at 2 uM incubated for 72 hrs by Western blot analysis. The class given is functional, cell-based.
For assay [27], the system named is HT-29. The assay is described as follows: Inhibition of GSK-3beta protein expression in human HT-29 cells at 2 uM incubated for 72 hrs by Western blot analysis. The class given is functional, cell-based.

Calls of active or inactive are those of the source. No cut-off for these calls is given here.

182 kDa tankyrase-1-binding protein (Homo sapiens), sequence (Q9C0C2 whole entry): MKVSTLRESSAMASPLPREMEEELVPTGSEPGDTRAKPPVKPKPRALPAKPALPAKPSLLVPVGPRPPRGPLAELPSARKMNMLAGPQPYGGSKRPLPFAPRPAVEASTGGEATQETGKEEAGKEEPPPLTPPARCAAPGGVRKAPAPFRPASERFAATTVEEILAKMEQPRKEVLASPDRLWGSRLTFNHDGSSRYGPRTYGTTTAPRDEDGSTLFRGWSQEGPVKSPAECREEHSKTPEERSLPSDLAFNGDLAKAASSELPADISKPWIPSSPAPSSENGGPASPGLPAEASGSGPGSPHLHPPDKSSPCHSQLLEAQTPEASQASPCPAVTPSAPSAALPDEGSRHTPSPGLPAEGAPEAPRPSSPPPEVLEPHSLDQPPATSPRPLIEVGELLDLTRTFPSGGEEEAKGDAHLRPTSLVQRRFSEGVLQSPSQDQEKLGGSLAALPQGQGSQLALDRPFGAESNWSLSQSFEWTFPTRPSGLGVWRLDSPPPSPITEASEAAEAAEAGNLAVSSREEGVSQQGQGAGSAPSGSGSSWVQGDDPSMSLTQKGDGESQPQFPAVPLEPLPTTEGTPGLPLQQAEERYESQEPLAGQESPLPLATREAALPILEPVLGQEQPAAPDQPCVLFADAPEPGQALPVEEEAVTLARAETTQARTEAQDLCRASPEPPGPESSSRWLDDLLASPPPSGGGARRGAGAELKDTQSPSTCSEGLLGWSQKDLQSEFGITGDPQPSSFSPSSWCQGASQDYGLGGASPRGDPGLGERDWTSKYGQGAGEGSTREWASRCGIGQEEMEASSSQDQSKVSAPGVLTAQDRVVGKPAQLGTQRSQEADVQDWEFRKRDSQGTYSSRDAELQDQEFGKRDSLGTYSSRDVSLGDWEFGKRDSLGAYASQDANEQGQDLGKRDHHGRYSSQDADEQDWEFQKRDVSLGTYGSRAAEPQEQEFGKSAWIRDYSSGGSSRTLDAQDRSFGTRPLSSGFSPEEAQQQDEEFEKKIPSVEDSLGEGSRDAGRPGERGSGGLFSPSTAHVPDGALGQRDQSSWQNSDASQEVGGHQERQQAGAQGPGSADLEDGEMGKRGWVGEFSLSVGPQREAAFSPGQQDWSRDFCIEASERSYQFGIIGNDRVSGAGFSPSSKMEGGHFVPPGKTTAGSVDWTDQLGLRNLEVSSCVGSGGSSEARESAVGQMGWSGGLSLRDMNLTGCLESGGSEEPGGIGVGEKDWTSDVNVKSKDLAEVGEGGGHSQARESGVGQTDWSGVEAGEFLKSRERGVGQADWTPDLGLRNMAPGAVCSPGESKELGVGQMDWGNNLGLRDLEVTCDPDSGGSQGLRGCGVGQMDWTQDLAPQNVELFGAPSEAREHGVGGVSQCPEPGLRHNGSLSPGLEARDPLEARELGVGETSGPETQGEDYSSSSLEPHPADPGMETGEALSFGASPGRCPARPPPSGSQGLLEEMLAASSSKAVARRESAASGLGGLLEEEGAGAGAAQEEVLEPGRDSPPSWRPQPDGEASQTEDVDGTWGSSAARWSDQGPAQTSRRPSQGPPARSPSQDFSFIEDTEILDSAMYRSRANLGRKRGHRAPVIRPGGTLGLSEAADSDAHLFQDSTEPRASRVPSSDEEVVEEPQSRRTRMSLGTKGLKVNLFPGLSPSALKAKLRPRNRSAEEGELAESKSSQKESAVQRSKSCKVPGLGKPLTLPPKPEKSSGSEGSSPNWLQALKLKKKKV
Glycogen synthase kinase-3 beta (Homo sapiens), sequence (P49841 whole entry, looked up): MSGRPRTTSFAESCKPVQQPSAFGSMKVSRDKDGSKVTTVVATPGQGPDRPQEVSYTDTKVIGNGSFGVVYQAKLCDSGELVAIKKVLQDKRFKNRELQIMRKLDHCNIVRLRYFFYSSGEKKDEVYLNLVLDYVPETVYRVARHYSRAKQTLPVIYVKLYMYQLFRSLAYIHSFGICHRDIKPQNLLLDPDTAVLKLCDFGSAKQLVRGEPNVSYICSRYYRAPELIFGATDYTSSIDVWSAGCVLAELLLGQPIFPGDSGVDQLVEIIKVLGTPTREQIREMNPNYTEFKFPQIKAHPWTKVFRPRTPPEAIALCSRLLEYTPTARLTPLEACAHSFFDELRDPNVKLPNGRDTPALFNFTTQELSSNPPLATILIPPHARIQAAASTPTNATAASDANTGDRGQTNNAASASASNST
Phosphatidylinositol 3-kinase regulatory subunit alpha (Homo sapiens), sequence (P27986 whole entry): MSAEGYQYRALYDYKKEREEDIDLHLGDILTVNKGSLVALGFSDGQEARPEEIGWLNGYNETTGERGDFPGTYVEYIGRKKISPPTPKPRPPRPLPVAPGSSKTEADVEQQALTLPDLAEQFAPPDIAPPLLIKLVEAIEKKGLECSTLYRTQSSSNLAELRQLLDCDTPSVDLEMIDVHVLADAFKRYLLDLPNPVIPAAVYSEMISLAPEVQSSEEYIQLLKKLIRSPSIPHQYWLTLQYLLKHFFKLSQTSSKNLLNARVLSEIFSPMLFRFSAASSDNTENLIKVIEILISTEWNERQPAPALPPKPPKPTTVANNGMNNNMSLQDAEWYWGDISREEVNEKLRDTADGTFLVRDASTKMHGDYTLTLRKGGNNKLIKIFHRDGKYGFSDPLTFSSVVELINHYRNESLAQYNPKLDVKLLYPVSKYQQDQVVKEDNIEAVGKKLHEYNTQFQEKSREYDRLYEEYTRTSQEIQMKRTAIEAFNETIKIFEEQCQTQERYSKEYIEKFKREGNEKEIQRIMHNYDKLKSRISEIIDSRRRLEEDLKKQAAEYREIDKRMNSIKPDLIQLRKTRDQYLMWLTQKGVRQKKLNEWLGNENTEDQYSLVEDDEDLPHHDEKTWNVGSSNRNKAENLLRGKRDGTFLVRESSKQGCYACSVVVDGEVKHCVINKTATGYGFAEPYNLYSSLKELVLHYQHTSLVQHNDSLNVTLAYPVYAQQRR

Turning to `COc1cccc(-n2c(SCCc3c[nH]c4ccccc34)nnc2-c2ccncc2)c1`, the Activity in the assay with HT-29 [1] is 20.837%. Further, the outcome in the assay on HT-29 [2] and with HT-29 [3] was Active. For the same compound, the inhibition result (in assay [4]; in assay [5]; in the assay on HT-29 [6]; in the assay with HT-29 [7]; in the assay with HT-29 [8]; with HT-29 [9]) was “Active” throughout.

As to `COc1ccc(-n2c(SCCc3c[nH]c4ccccc34)nnc2-c2ccncc2)cc1`, the Activity in the assay on HT-29 [10] turned out to be 9.899%; in the assay on HT-29 [11], 22.841%; in the assay with HT-29 [12], 1.225%. Moreover, the outcome in the assay with HT-29 [13], in the assay with HT-29 [14], in the assay with HT-29 [15] and with HT-29 [16] was Active. The inhibition entry (in [17]; in the assay on HT-29 [18]; in the assay on HT-29 [19]) was “Active” each time.

With `Fc1ccccc1-n1c(SCCc2c[nH]c3ccccc23)nnc1-c1ccncc1`, the Activity with HT-29 [20] was 7.976%; with HT-29 [21], 18.982%. The outcome in the assay on HT-29 [22] and in the assay on HT-29 [23] was Active. Besides, the inhibition entry (in [24]; in the assay with HT-29 [25]; in the assay on HT-29 [26]; in the assay on HT-29 [27]) was “Active” each time.

These data come from ChEMBL document CHEMBL5257059, “Pyridine-Based 1,2,4-Triazolo-Tethered Indole Conjugates Potentially Affecting TNKS and PI3K in Colorectal Cancer” (ACS Med Chem Lett, 2023).
